Where “and” joins values, the source holds several entries; their conditions need not be identical. Equal entries are not always repeated.
Columns and labels:
Format in all cases: ADME, organism-based
Rattus norvegicus [1] = assay: Distribution of radioactivity in rat brain region cerebellum 60 min after intravenous administration of iodine labeled compound in presence of RTI-113 blocker in study 2; settings: in vivo, 1 h
How it was run: (§1)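 Male Sprague–Dawley rats (250–300 g), ketamine-anesthetized. Blocker (2 mg/kg) or none was given iv 15 min before tail-vein radioligand (10 µCi in 0.2 mL 10% EtOH/saline). Rats were killed at 60 min with im pentobarbital. Brain regions were dissected, weighed and gamma-counted. % dose/g was taken from decay-corrected, background-subtracted counts versus the injected dose.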

Rattus norvegicus [2] = assay: Distribution of radioactivity in rat brain region frontal cortex 60 min after intravenous administration of iodine labeled compound in absence of blocker in study 1; settings: in vivo, 1 h; how it was run: as §1
Rattus norvegicus [3] = assay: Distribution of radioactivity in rat brain striatum 60 min after intravenous administration of iodine labeled compound; settings: in vivo, 1 h
How it was run: (§2)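 Male Sprague–Dawley rats (225–300 g) under ketamine anaesthesia were given [123I]ZIENT (10 μCi) in 0.2 mL 10% EtOH/0.9% NaCl into the tail vein, with a saline flush. Hypothalamus, prefrontal cortex, striatum, pons and cerebellum were dissected and gamma-counted. % injected dose/g came from decay-corrected counts against the diluted injected dose, and region/cerebellum ratios were taken from these. Mean ± SE, n=4–5.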

Rattus norvegicus [4] = assay: Distribution of radioactivity in rat heart 60 min after intravenous administration of iodine labeled compound; settings: in vivo, 1 h
How it was run: (§3)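 Tail-vein injection of [123I]ZIENT (10 μCi in 0.2 mL 10% EtOH/0.9% NaCl, then 0.4 mL saline flush) into ketamine-anaesthetised male Sprague–Dawley rats (225–300 g). Animals were killed by cardiac excision at set times. Organs were excised, rinsed, blotted, weighed and gamma-counted. % dose/g was calculated against diluted aliquots of injectate. Mean ± SE, n=4–5.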

Rattus norvegicus [5] = assay: Distribution of radioactivity in rat blood 5 min after intravenous administration of iodine labeled compound; settings: in vivo
How it was run: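 Male Sprague–Dawley rats (225–300 g) under ketamine received 10 µCi radioligand in 0.2 mL 10% EtOH/0.9% NaCl via tail vein, then a saline flush. Killed by cardiac excision at set times. Organs were excised, weighed and gamma-counted. % dose/g was taken against diluted injectate. Mean ± SE and range, n=4 (5 min) or 5 (30–120 min).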

Rattus norvegicus [6] = assay: Distribution of radioactivity in rat brain 30 min after intravenous administration of iodine labeled compound; settings: in vivo, 0.5 h
Rattus norvegicus [7] = assay: Distribution of radioactivity in rat brain region pons 60 min after intravenous administration of iodine labeled compound in presence of RTI-113 blocker in study 1; settings: in vivo, 1 h; how it was run: as §1
Rattus norvegicus [8] = assay: Distribution of radioactivity in rat brain region pons 60 min after intravenous administration of iodine labeled compound in presence of fluvoxamine blocker in study 1; settings: in vivo, 1 h; how it was run: as §1
Rattus norvegicus [9] = assay: Distribution of radioactivity in rat brain region striatum 60 min after intravenous administration of iodine labeled compound in absence of blocker in study 2; settings: in vivo, 1 h
How it was run: (§4)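 Male Sprague–Dawley rats (250–300 g), ketamine-anaesthetised, received [123I]ZIENT (10 μCi) in 0.2 mL 10% ethanol/0.9% NaCl via the tail vein. […] Rats were killed at 60 min with pentobarbital, brain regions dissected and gamma-counted. Values are % dose/g from decay-corrected, background-subtracted counts against the diluted injected dose.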

Rattus norvegicus [10] = assay: Distribution of radioactivity in rat brain region striatum 60 min after intravenous administration of iodine labeled compound in presence of RTI-113 blocker in study 1; settings: in vivo, 1 h; how it was run: as §4
Rattus norvegicus [11] = assay: Ratio of distribution of radioactivity in rat brain region striatum and cerebellum 60 min after intravenous administration of iodine labeled compound in absence of blocker in study 1; settings: in vivo, 1 h
Rattus norvegicus [12] = assay: Ratio of distribution of radioactivity in rat brain region striatum and cerebellum 60 min after intravenous administration of iodine labeled compound in absence of blocker in study 2; settings: in vivo, 1 h
Rattus norvegicus [13] = assay: Ratio of distribution of radioactivity in rat brain striatum and cerebellum 30 min after intravenous administration of iodine labeled compound; settings: in vivo, 0.5 h
How it was run: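 Male Sprague–Dawley rats (225–300 g), ketamine anesthesia, injected via tail vein with [123I]ZIENT (10 μCi in 0.2 mL 10% EtOH/0.9% NaCl, 0.4 mL saline flush). Killed at 5, 30, 60 or 120 min. Striatum and cerebellum dissected, weighed, γ-counted. Decay-corrected %injected dose/g taken against diluted injectate. Ratio is striatum over cerebellum. Four or five rats per time point, mean ± standard error.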

Rattus norvegicus [14] = assay: Distribution of radioactivity in rat brain region hypothalamus 60 min after intravenous administration of iodine labeled compound in presence of fluvoxamine blocker in study 1; settings: in vivo, 1 h; how it was run: as §1
Rattus norvegicus [15] = assay: Distribution of radioactivity in rat brain region pons 60 min after intravenous administration of iodine labeled compound in absence of blocker in study 1; settings: in vivo, 1 h; how it was run: as §1
Rattus norvegicus [16] = assay: Distribution of radioactivity in rat brain 60 min after intravenous administration of iodine labeled compound; settings: in vivo, 1 h
Rattus norvegicus [17] = assay: Distribution of radioactivity in rat brain cerebellum 60 min after intravenous administration of iodine labeled compound; settings: in vivo, 1 h
How it was run: (§5)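 Male Sprague–Dawley rats (225–300 g) under ketamine received 10 µCi radioligand iv (tail vein) in 10% EtOH/saline. Hypothalamus, prefrontal cortex, striatum, pons and cerebellum were dissected, weighed and gamma-counted. % injected dose/g was taken from decay-corrected counts versus diluted dose. Mean ± SE and range, n=5 (5, 30 min) or 4 (60, 120 min).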

Rattus norvegicus [18] = assay: Distribution of radioactivity in rat brain hypothalamus 120 min after intravenous administration of iodine labeled compound; settings: in vivo, 2 h; how it was run: as §5
Rattus norvegicus [19] = assay: Distribution of radioactivity in rat brain hypothalamus 5 min after intravenous administration of iodine labeled compound; settings: in vivo; how it was run: as §5
Rattus norvegicus [20] = assay: Distribution of radioactivity in rat brain pons 5 min after intravenous administration of iodine labeled compound; settings: in vivo; how it was run: as §5
Rattus norvegicus [21] = assay: Distribution of radioactivity in rat brain pons 60 min after intravenous administration of iodine labeled compound; settings: in vivo, 1 h; how it was run: as §5
Rattus norvegicus [22] = assay: Distribution of radioactivity in rat brain prefrontal cortex 30 min after intravenous administration of iodine labeled compound; settings: in vivo, 0.5 h; how it was run: as §5
Rattus norvegicus [23] = assay: Distribution of radioactivity in rat brain region cerebellum 60 min after intravenous administration of iodine labeled compound in absence of blocker in study 1; settings: in vivo, 1 h; how it was run: as §1
Rattus norvegicus [24] = assay: Ratio of distribution of radioactivity in rat brain region pons and cerebellum 60 min after intravenous administration of iodine labeled compound in presence of reboxetine blocker in study 2; settings: in vivo, 1 h
Rattus norvegicus [25] = assay: Distribution of radioactivity in rat lung 30 min after intravenous administration of iodine labeled compound; settings: in vivo, 0.5 h; how it was run: as §3
Rattus norvegicus [26] = assay: Distribution of radioactivity in rat spleen 60 min after intravenous administration of iodine labeled compound; settings: in vivo, 1 h; how it was run: as §3
Rattus norvegicus [27] = assay: Ratio of distribution of radioactivity in rat brain prefrontal cortex and cerebellum 30 min after intravenous administration of iodine labeled compound; settings: in vivo, 0.5 h; how it was run: as §2
Rattus norvegicus [28] = assay: Ratio of distribution of radioactivity in rat brain prefrontal cortex and cerebellum 5 min after intravenous administration of iodine labeled compound; settings: in vivo; how it was run: as §2
Rattus norvegicus [29] = assay: Ratio of distribution of radioactivity in rat brain region hypothalamus and cerebellum 60 min after intravenous administration of iodine labeled compound in absence of blocker in study 2; settings: in vivo, 1 h
Rattus norvegicus [30] = assay: Distribution of radioactivity in rat spleen 30 min after intravenous administration of iodine labeled compound; settings: in vivo, 0.5 h; how it was run: as §3
Rattus norvegicus [31] = assay: Ratio of distribution of radioactivity in rat brain region hypothalamus and cerebellum 60 min after intravenous administration of iodine labeled compound in presence of RTI-113 blocker in study 1; settings: in vivo, 1 h
Rattus norvegicus [32] = assay: Distribution of radioactivity in rat brain region hypothalamus 60 min after intravenous administration of iodine labeled compound in absence of blocker in study 1; settings: in vivo, 1 h; how it was run: as §1

COC(=O)[C@@H]1C2CCC(C[C@@H]1c1ccc(/C=C\I)cc1)N2 (some centres not stated)
Distribution (dose/g) (Rattus norvegicus [1]): 0.25%
Distribution (dose/g) (Rattus norvegicus [2]): 0.75%
Distribution (dose/g) (Rattus norvegicus [3]): 0.68%
Distribution (dose/g) (Rattus norvegicus [4]): 0.29%
Distribution (dose/g) (Rattus norvegicus [5]): 0.44%
Distribution (dose/g) (Rattus norvegicus [6]): 0.74%
Distribution (dose/g) (Rattus norvegicus [7]): 0.56%
Distribution (dose/g) (Rattus norvegicus [8]): 0.25%
Distribution (dose/g) (Rattus norvegicus [9]): 0.63%
Distribution (dose/g) (Rattus norvegicus [10]): 0.64%
Distribution (dose/g) (Rattus norvegicus [11]): 3.17%
Distribution (dose/g) (Rattus norvegicus [12]): 3.32%
Distribution (dose/g) (Rattus norvegicus [13]): 2.25%
Distribution (dose/g) (Rattus norvegicus [14]): 0.31%
Distribution (dose/g) (Rattus norvegicus [15]): 0.62%
Distribution (dose/g) (Rattus norvegicus [16]): 0.62%
Distribution (dose/g) (Rattus norvegicus [17]): 0.25%
Distribution (dose/g) (Rattus norvegicus [18]): 0.59%
Distribution (dose/g) (Rattus norvegicus [19]): 0.58%
Distribution (dose/g) (Rattus norvegicus [20]): 0.59%
Distribution (dose/g) (Rattus norvegicus [21]): 0.59%
Distribution (dose/g) (Rattus norvegicus [22]): 0.82%
Distribution (dose/g) (Rattus norvegicus [23]): 0.24% and 0.19%
Distribution (dose/g) (Rattus norvegicus [24]): 2.35%
Distribution (dose/g) (Rattus norvegicus [25]): 1.59%
Distribution (dose/g) (Rattus norvegicus [26]): 0.61%
Distribution (dose/g) (Rattus norvegicus [27]): 2.56%
Distribution (dose/g) (Rattus norvegicus [28]): 1.45%
Distribution (dose/g) (Rattus norvegicus [29]): 3.95%
Distribution (dose/g) (Rattus norvegicus [30]): 0.81%
Distribution (dose/g) (Rattus norvegicus [31]): 3.2%
Distribution (dose/g) (Rattus norvegicus [32]): 0.92%

Source: ChEMBL document CHEMBL1136726, “Synthesis and characterization of iodine-123 labeled 2beta-carbomethoxy-3beta-(4'-((Z)-2-iodoethenyl)phenyl)nortropane. A ligand for in vivo imaging of serotonin transporters by single-photon-emission tomography” (J Med Chem, 2003)
